Test results published in ChEMBL document CHEMBL1629555, “Antimalarial activity of phenylthiazolyl-bearing hydroxamate-based histone deacetylase inhibitors” (Antimicrob Agents Chemother, 2008).
Activity calls are given as the source filed them. No cut-off for these calls is given here.

Key:
[1] = tested on: Plasmodium berghei; assay: Antimalarial activity against Plasmodium berghei infected in mouse assessed as effect on cure rate at split dose of 80 mg/kg/day, po for 3 days; format: functional, organism-based
Procedure, shortened: (§1)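 Mice were infected ip with 10^6 P. berghei-parasitized erythrocytes. The compound was given in hydroxyethylcellulose-Tween 20 vehicle, 5 mice per group, starting on day 3 post-infection. Regimens were once-daily or split daily oral doses over 3 days, subcutaneous dosing, or dosing over 7 days. Read-outs were posttreatment parasitemia on day 6 as a fraction of controls and the number of mice cured.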

[2] = tested on: Plasmodium berghei; assay: Antimalarial activity against Plasmodium berghei infected in mouse assessed as parasitemia level at 0.32 mg/kg/day for 3 days measured on day 3 (reference value: 0.46%); format: functional
[3] = tested on: Plasmodium berghei; assay: Antimalarial activity against Plasmodium berghei infected in mouse assessed as parasitemia level at 12.8 mg/kg/day for 3 days measured on day 3 in presence of 16 mg/kg/day chloroquine (reference value: 0.46%); format: functional
Procedure, shortened: (§2)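 Mice were infected ip with 10^6 P. berghei-parasitized erythrocytes. The compound was given orally once daily on days 3, 4 and 5 post-infection in hydroxyethylcellulose-Tween 20 vehicle, alone or together with chloroquine, with 5 mice per dose group. Parasitemia (%) was read on days 3 and 6, and cures were counted as animals cured out of 5.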

[4] = tested on: Plasmodium falciparum; assay: Antimalarial activity against Plasmodium falciparum at 1 nM assessed as parasite growth after 3.5 hrs; format: functional
Procedure, shortened: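 Infected erythrocytes were exposed to compound for 3.5 h, washed, and returned to culture. Parasite growth was compared with matched controls after 48 h.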

[5] = tested on: Plasmodium berghei; assay: Antimalarial activity against Plasmodium berghei infected in mouse assessed as parasitemia level at split dose of 320 mg/kg/day, po for 3 days measured on day 6 relative to control; format: functional
Procedure, shortened: (§3)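 Blood-stage P. berghei model: mice inoculated ip with 10^6 parasitized erythrocytes. Oral treatment for 3 days, with the daily dose split, in hydroxyethylcellulose-Tween 20 vehicle. Day-6 parasitemia expressed as a fraction of control parasitemia.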

[6] = tested on: Mus musculus; assay: Toxicity in Plasmodium berghei-infected mouse assessed as mortality at split dose of 80 mg/kg/day, po for 3 days; format: organism-based; parameters: route oral; details: in vivo, 72 h
[7] = tested on: Plasmodium berghei; assay: Antimalarial activity against Plasmodium berghei infected in mouse assessed as effect on cure rate at 3.2 mg/kg/day for 3 days measured on day 6 in presence of 4 mg/kg/day chloroquine (reference value: 37%); format: functional, organism-based
[8] = tested on: Plasmodium berghei; assay: Antimalarial activity against Plasmodium berghei infected in mouse assessed as effect on cure rate at 0.32 mg/kg/day for 3 days measured on day 6 in presence of 4 mg/kg/day chloroquine; format: functional, organism-based
[9] = tested on: Plasmodium berghei; assay: Antimalarial activity against Plasmodium berghei infected in mouse assessed as parasitemia level at 32 mg/kg/day for 3 days measured on day 6 in presence of 3.6 mg/kg/day chloroquine (reference value: 37%); format: functional; procedure, shortened: as §2
[10] = tested on: Plasmodium berghei; assay: Antimalarial activity against Plasmodium berghei infected in mouse assessed as parasitemia level at split dose of 40 mg/kg/day, po for 3 days measured on day 6 relative to control; format: functional; procedure, shortened: as §3
[11] = AUC in ICR mouse at 50 mg/kg/day, po by LC/MS analysis; format: ADME, organism-based; parameters: route oral; details: plasma
Procedure, shortened: (§4)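 Male ICR mice, 8 weeks old, got one 50 mg/kg dose either orally or subcutaneously, with three groups of six mice per route. One mouse per group was killed at 15, 30 and 60 min and at 3, 6 and 24 h. Plasma was deproteinized with 2 volumes of acetonitrile and analysed by LC-MS/MS on a C18 column against 0–500 ng/ml standards, with parent and acid metabolite measured in the same sample. Each six-mouse group was treated as one "animal" and fitted to a two-compartment model. AUC was taken by the linear trapezoidal rule extrapolated to infinity, and Cmax and Tmax were read per "animal".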

[12] = Selectivity index, ratio of LC50 for mouse RAW264.7 cells to IC50 for Plasmodium falciparum; details: raw264.7
[13] = tested on: Plasmodium falciparum; assay: Antimalarial activity against chloroquine-resistant Plasmodium falciparum FVO infected in Aotus lemurinus […] monkey assessed as reduction in parasitemia at 16 mg/kg/day, po for 3 days; format: functional, organism-based
[14] = tested on: Plasmodium berghei; assay: Antimalarial activity against Plasmodium berghei infected in mouse assessed as parasitemia level at 3.2 mg/kg/day for 3 days measured on day 3 in presence of 4 mg/kg/day chloroquine (reference value: 0.46%); format: functional
[15] = tested on: Plasmodium falciparum; assay: Antimalarial activity against drug-resistant Plasmodium falciparum D6 infected in Aotus lemurinus lemurinus monkey; format: functional, organism-based
[16] = tested on: Mus musculus; assay: Toxicity in Plasmodium berghei-infected mouse assessed as mortality at single dose of 20 mg/kg/day, po for 3 days; format: organism-based; parameters: route oral; details: in vivo, 72 h
[17] = Half life in mouse liver microsomes by LC/MS analysis; format: ADME, Microsome
[18] = tested on: Plasmodium berghei; assay: Antimalarial activity against Plasmodium berghei infected in mouse assessed as parasitemia level at 3.2 mg/kg/day for 3 days measured on day 3 (reference value: 0.46%); format: functional
[19] = tested on: Plasmodium berghei; assay: Antimalarial activity against Plasmodium berghei infected in mouse assessed as parasitemia level at 0.32 mg/kg/day for 3 days measured on day 6 in presence of 4 mg/kg/day chloroquine (reference value: 37%); format: functional
[20] = tested on: Plasmodium berghei; assay: Antimalarial activity against Plasmodium berghei infected in mouse assessed as parasitemia level at 32 mg/kg/day for 3 days measured on day 3 in presence of 3.6 mg/kg/day chloroquine (reference value: 0.46%); format: functional; procedure, shortened: as §2
[21] = Cmax in ICR mouse at 50 mg/kg/day, po by LC/MS analysis; format: ADME, organism-based; parameters: dose 50 mg/kg/day, route oral; details: in vivo; procedure, shortened: as §4
[22] = tested on: Plasmodium falciparum; assay: Antimicrobial activity against Plasmodium falciparum D6 infected in Aotus lemurinus lemurinus monkey at […] in presence of azithromycin; format: functional
[23] = tested on: Plasmodium berghei; assay: Antimalarial activity against Plasmodium berghei infected in mouse assessed as effect on cure rate at single dose of 20 mg/kg/day, po for 3 days; format: functional, organism-based; procedure, shortened: as §1
[24] = tested on: Plasmodium berghei; assay: Antimalarial activity against Plasmodium berghei infected in mouse assessed as effect on cure rate at split dose of 640 mg/kg/day, po for 3 days; format: functional, organism-based; procedure, shortened: as §1
[25] = tested on: Plasmodium berghei; assay: Antimalarial activity against Plasmodium berghei infected in mouse assessed as effect on cure rate at 32 mg/kg/day for 3 days; format: functional, organism-based; procedure, shortened: as §2
[26] = tested on: Plasmodium berghei; assay: Antimalarial activity against Plasmodium berghei infected in mouse assessed as effect on cure rate at 320 mg/kg/day for 3 days; format: functional, organism-based; procedure, shortened: as §2
[27] = tested on: Plasmodium berghei; assay: Antimalarial activity against Plasmodium berghei infected in mouse assessed as effect on cure rate at 130 mg/kg/day, sc for 3 days; format: functional, organism-based; procedure, shortened: as §1
[28] = tested on: Plasmodium berghei; assay: Antimalarial activity against Plasmodium berghei infected in mouse assessed as parasitemia level at 52 mg/kg/day for 3 days measured on day 3 in presence of 64 mg/kg/day chloroquine (reference value: 0.46%); format: functional; procedure, shortened: as §2
[29] = Cmax in ICR mouse at 50 mg/kg/day, sc by LC/MS analysis; format: ADME, organism-based; parameters: dose 50 mg/kg/day, route subcutaneous; details: in vivo; procedure, shortened: as §4
[30] = Inhibition of histone deacetylase assessed as alteration of histone H3 acetylation by cell-based assay
Procedure, shortened: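 About 3 × 10^9 erythrocytes infected with late-trophozoite P. falciparum 3D7 were exposed to compound or to DMSO vehicle for 3.5 h at 37°C, and an untreated sample was taken at the start. Histones were extracted, about 6 × 10^8 parasites were loaded per lane on SDS–15% PAGE, and loading was checked by silver stain. Western blots were probed with anti-tetraacetyl-H4 and anti-diacetyl-H3 antisera and detected by ECL.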

Compound: Nc1cccc(-c2csc(NC(=O)CCCCCCC(=O)NO)n2)c1
- Activity [1]: inactive
- Activity [2]: 0.62%
- Activity [3]: 0.52%
- Activity [4]: <=40%
- fold change (FC) [5]: 0.004
- Activity [6]: Non-toxic
- Activity [7]: inactive
- Activity [8]: inactive
- Activity [9]: 0.08%
- fold change (FC) [10]: 0.32
- AUC [11]: 3690 ng·h/mL
- selectivity ratio [12]: 1080
- inhibition [13]: inactive
- Activity [14]: 0.6%
- IC50 [15]: 0.8 nM
- Activity [16]: Non-toxic
- half-life [17]: 11 min
- Activity [18]: 0.64%
- Activity [19]: 0.024%
- Activity [20]: 0.44%
- Cmax [21]: 2500 ng/mL
- fractional inhibitory concentration index (FICI) [22]: 1.7
- Activity [23]: inactive
- Activity [24]: inactive
- Activity [25]: inactive
- Activity [26]: inactive
- Activity [27]: inactive
- Activity [28]: 0.48%
- Cmax [29]: 403 ng/mL
- IC50 [30]: 10.4 nM
